Measured values collected from several papers.
Lines come from different studies, so protocols differ.
Target: Death-associated protein kinase 2 (DAPK2, Homo sapiens, UniProt Q9UIK4)

Compound | assay | conditions | remaining binding
Cc1cc(-n2nc(Cc3cc(F)cc(C(F)(F)F)c3)nc2C)ccc1C(N)=O | cell-free assay, competition with immobilised ligand | 1 µM | 95%
F[C@@H]1CCN(c2nccc(-c3cnn4ncccc34)n2)C1 | binding | 1 µM | 100%
Cc1cnc(Nc2ccc(C(=O)N3CCC(N4CCCC4)CC3)cc2)nc1-c1cc2ccccc2s1 | binding, competition with immobilised ligand | 1 µM | 8.9%
Cc1c(NC(=O)c2cc(C(N)=O)nc3cc(F)ccc23)c(C(F)(F)F)nn1Cc1ccc(C#N)cc1 | cell-free assay, competition with immobilised ligand | 1 µM | 99%
COc1ncc2cc3ccccc3nc2c1C#N | cell-free assay, competition with immobilised ligand | 5 µM | 97%
FC(F)(F)Oc1cccc(-c2cnc3ccc(-c4ccncc4)nn23)c1 | cell-free assay, competition with immobilised ligand | 5 µM | 66%
CS(=O)(=O)N1CCCC(NC(=O)[C@H](CCC2CCCCC2)NC(=O)c2ccc(CNc3ncnc4c3nnn4-c3ccccc3)cc2)C1 (stereo partly shown) | cell-free assay, competition with immobilised ligand | 0.1 µM | 90%
O=C(c1ccc(Nc2ncc(Cl)c(-c3cc4ccccc4s3)n2)cc1)N1CCC(N2CCCC2)CC1 | binding, competition with immobilised ligand | 1 µM | 20%
c1cncc(-c2cccc(Nc3nccc(NC4CCCCC4)n3)c2)c1 | binding, competition with immobilised ligand | 10 µM | 84%
COc1cnc(Nc2cccc(S(N)(=O)=O)c2)nc1N1CCN(c2ccccc2)C(=O)C1 | binding, competition with immobilised ligand | 1 µM | 100%
C[C@H]1CCN(c2nccc(-c3cnn4ncccc34)n2)C1 | binding | 1 µM | 72%
O=C(NCC1CCOCC1)c1n[nH]cc1NC(=O)c1c(F)cccc1F | binding, competition with immobilised ligand | 1 µM | 95%
CC(=O)C1=C(C)N(c2cccc(C(F)(F)F)c2)C(=O)N[C@@H]1c1ccc(C#N)nc1 | cell-free assay, competition with immobilised ligand | 1 µM | 79.2%
CN(C)c1nccc(-c2cnn3ncccc23)n1 | binding | 1 µM | 90%
COc1cnc(Nc2cccc(S(N)(=O)=O)c2)nc1N1CCN(c2ccccc2)CC1 | binding, competition with immobilised ligand | 1 µM | 78%
Cc1cnn2ncc(-c3ccnc(N(C)C)n3)c2c1 | binding | 1 µM | 87%
O=C(c1ccc(Nc2nccc(-c3cc4ccccc4s3)n2)cc1)N1CCC(N2CCCC2)CC1 | binding, competition with immobilised ligand | 1 µM | 19%
N[C@@H]1CCN(c2nccc(-c3cnn4ncccc34)n2)C1 | binding | 1 µM | 100%
COc1cccc(CNC(=O)c2nc3scc(COCc4ccc(C(=O)O)cc4)c3c(=O)[nH]2)c1 | cell-free assay, competition with immobilised ligand | 1 µM | 83.1%
CN(C)c1nccc(-c2cnc3ncccn23)n1 | binding | 1 µM | 89%
N#CC1(c2ccccn2)CCN(Cc2cc(C(=O)N3CCCC3)c(=O)n3ccccc23)CC1 | cell-free assay, competition with immobilised ligand | 1 µM | 94%
CCN1CCN(Cc2ccc(C(=O)Nc3ccc(C)c(Oc4ccc5c(c4)CC(=O)N5)c3)cc2C(F)(F)F)CC1 | binding, competition with immobilised ligand | 1 µM | 100%
